IC50, Activity and EC50 data for 28 molecules are collected here from ChEMBL document CHEMBL4393709, “Structure-guided optimization of 4,6-substituted-1,3,5-triazin-2(1H)-ones as catalytic inhibitors of human DNA topoisomerase IIα” (Eur J Med Chem, 2019).

For series [1], the target named is T1, DNA topoisomerase 2-alpha (Homo sapiens, UniProt P11388). Nature of the series: Inhibition of human topoisomerase 2alpha using supercoiled pNO1 plasmid as substrate after 30 mins by HTS assay.
For series [2], the system named is HepG2. Nature of the series: Cytotoxicity against human HepG2 cells assessed as reduction in cell viability at 200 uM after 24 hrs by MTS assay. The format is functional, cell-based. The method in brief: (§1)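 Single-concentration screen: exponentially growing HepG2 or MCF-7 cells were exposed to compounds for 24 h, and viability was read by MTS relative to control. DMSO (0.5%) was the solvent control; etoposide was the positive control.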

A further series relates to MCF7. The series is described as follows: Cytotoxicity against human MCF7 cells assessed as reduction in cell viability at 200 uM after 24 hrs by MTS assay. The format is functional, cell-based. The method in brief:
as §1

For series [3], the target named is DNA topoisomerase 2-beta (Homo sapiens) (UniProt Q02880). The series is described as follows: Inhibition of human topoisomerase-2beta mediated decatenation at 500 uM using kinetoplast DNA as substrate after 30 mins in presence of ATP by ethidium bromide staining-based gel electrophoresis method relative to control. Details: scale not given: the % may be the effect or the level left. In short, it runs like this: (§2)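 One U of human topo IIα or IIβ with 200 ng kDNA, 30 min at 37 °C in 50 mM Tris-HCl pH 7.5, 125 mM NaCl, 10 mM MgCl2, 5 mM DTT, 0.5 mM EDTA, 0.1 mg/ml BSA, 1 mM ATP. Compounds (3.9–500 µM, 1% DMSO final) were added before the enzyme. Reactions were stopped with chloroform/isoamyl alcohol, run on a 1% TAE gel and stained with EtBr; inhibition came from band densitometry, in duplicate.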
Sequence of DNA topoisomerase 2-beta (Homo sapiens) (Q02880 whole entry): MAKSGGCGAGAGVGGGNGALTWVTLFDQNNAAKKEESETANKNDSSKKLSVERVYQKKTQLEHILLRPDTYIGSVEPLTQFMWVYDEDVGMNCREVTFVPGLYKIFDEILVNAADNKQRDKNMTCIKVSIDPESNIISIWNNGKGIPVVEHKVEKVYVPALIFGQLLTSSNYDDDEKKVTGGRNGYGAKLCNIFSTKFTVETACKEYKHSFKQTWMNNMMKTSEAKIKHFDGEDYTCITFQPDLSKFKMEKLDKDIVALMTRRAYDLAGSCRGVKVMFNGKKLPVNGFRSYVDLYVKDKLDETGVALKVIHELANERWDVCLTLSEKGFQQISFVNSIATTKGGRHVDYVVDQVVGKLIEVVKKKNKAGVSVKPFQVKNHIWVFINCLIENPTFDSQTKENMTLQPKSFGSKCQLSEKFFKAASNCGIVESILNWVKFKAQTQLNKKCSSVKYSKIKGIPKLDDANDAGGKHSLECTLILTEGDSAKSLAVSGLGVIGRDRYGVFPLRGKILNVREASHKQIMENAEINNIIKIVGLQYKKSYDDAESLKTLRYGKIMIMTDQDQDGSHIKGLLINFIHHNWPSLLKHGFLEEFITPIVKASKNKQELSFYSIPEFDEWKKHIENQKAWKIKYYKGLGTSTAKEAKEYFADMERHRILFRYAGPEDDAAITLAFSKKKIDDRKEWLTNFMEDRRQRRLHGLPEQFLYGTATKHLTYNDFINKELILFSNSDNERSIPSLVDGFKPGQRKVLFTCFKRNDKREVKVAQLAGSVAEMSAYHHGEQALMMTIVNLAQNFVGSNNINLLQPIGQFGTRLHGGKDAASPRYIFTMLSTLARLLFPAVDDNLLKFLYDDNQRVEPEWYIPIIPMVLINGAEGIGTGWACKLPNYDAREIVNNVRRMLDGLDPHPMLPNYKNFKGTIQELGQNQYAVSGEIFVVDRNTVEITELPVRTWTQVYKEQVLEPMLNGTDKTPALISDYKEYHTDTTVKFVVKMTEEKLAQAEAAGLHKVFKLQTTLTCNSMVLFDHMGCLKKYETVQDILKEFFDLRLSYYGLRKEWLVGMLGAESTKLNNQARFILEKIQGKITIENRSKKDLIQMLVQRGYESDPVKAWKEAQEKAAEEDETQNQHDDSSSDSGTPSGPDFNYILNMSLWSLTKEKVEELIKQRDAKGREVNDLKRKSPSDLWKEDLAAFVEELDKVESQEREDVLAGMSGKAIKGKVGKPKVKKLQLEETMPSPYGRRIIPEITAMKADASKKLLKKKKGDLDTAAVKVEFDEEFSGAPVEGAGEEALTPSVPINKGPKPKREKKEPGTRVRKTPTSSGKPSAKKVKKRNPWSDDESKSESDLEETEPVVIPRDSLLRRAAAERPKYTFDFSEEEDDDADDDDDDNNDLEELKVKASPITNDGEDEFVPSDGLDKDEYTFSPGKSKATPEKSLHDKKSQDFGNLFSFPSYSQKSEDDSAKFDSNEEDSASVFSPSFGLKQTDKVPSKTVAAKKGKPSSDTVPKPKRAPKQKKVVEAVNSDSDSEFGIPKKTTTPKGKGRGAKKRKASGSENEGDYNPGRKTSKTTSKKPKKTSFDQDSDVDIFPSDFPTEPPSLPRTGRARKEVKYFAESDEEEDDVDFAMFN

Series [4] shares this target. Nature of the series: (§3) Inhibition of human topoisomerase-2beta mediated decatenation at […] using kinetoplast DNA as substrate after 30 mins in presence of ATP by ethidium bromide staining-based gel electrophoresis method relative to control. Further details: scale not given: the % may be the effect or the level left.
Series [5] has the same target. Nature of the series: Inhibition of human topoisomerase-2beta mediated decatenation at 125 uM using kinetoplast DNA as substrate after 30 mins in presence of ATP by ethidium bromide staining-based gel electrophoresis method relative to control. Details: scale not given: the % may be the effect or the level left. The method in brief: as §2
Series [6] shares this target. The series is described as §3. Details: scale not given: the % may be the effect or the level left. The source holds these as a separate data set.
In series [7] the target is T1, DNA topoisomerase 2-alpha. Nature of the series: Poison activity at human topoisomerase-2alpha assessed as linear DNA formation at 50 uM using supercoiled pBR322 DNA as substrate after 60 mins by ethidium bromide staining based agarose gel electrophoresis method (reference value: 1.77 %). Conditions: 1 h.
Series [8] deals with T1, DNA topoisomerase 2-alpha. Nature of the series: Poison activity at human topoisomerase-2alpha assessed as linear DNA formation at 125 uM using supercoiled pBR322 DNA as substrate after 60 mins by ethidium bromide staining based agarose gel electrophoresis method (reference value: […]). Particulars: 1 h.
Series [9] addresses T1, DNA topoisomerase 2-alpha. The series is described as follows: Inhibition of human topoisomerase-2alpha mediated decatenation at 125 uM using kinetoplast DNA as substrate after 30 mins in presence of ATP by ethidium bromide staining-based gel electrophoresis method relative to control. Details: scale not given: the % may be the effect or the level left.
Series [10] addresses T1, DNA topoisomerase 2-alpha. The series is described as follows: Poison activity at human topoisomerase-2alpha assessed as linear DNA formation at 500 uM using supercoiled pBR322 DNA as substrate after 60 mins by ethidium bromide staining based agarose gel electrophoresis method (reference value: […]). Conditions: 1 h.
In series [11] the target is T1, DNA topoisomerase 2-alpha. Nature of the series: (§4) Poison activity at human topoisomerase-2alpha assessed as linear DNA formation at […] using supercoiled pBR322 DNA as substrate after 60 mins by ethidium bromide staining based agarose gel electrophoresis method (reference value: […]). Particulars: 1 h.
In series [12] the target is T1, DNA topoisomerase 2-alpha. Described as §4. Conditions: 1 h. The source holds these as a separate data set.
The subject of series [13] is HepG2. Nature of the series: Cytotoxicity against human HepG2 cells assessed as reduction in cell viability after 24 hrs by MTT assay. The series is classed as functional, cell-based. Particulars: HepG2, 24 h.
Series [14] addresses T1, DNA topoisomerase 2-alpha. The series is described as follows: Inhibition of human topoisomerase-2alpha mediated decatenation at 500 uM using kinetoplast DNA as substrate after 30 mins in presence of ATP by ethidium bromide staining-based gel electrophoresis method relative to control. Details: scale not given: the % may be the effect or the level left.
In series [15] the target is T1, DNA topoisomerase 2-alpha. The series is described as follows: Poison activity at human topoisomerase-2alpha assessed as linear DNA formation using supercoiled pBR322 DNA as substrate after 60 mins by ethidium bromide staining based agarose gel electrophoresis method. Conditions: 1 h.

Structures are written as SMILES. Active and inactive are the calls of the source. The calls are words filed in the database; no cut-off is given here.

T1 sequence (P11388 whole entry): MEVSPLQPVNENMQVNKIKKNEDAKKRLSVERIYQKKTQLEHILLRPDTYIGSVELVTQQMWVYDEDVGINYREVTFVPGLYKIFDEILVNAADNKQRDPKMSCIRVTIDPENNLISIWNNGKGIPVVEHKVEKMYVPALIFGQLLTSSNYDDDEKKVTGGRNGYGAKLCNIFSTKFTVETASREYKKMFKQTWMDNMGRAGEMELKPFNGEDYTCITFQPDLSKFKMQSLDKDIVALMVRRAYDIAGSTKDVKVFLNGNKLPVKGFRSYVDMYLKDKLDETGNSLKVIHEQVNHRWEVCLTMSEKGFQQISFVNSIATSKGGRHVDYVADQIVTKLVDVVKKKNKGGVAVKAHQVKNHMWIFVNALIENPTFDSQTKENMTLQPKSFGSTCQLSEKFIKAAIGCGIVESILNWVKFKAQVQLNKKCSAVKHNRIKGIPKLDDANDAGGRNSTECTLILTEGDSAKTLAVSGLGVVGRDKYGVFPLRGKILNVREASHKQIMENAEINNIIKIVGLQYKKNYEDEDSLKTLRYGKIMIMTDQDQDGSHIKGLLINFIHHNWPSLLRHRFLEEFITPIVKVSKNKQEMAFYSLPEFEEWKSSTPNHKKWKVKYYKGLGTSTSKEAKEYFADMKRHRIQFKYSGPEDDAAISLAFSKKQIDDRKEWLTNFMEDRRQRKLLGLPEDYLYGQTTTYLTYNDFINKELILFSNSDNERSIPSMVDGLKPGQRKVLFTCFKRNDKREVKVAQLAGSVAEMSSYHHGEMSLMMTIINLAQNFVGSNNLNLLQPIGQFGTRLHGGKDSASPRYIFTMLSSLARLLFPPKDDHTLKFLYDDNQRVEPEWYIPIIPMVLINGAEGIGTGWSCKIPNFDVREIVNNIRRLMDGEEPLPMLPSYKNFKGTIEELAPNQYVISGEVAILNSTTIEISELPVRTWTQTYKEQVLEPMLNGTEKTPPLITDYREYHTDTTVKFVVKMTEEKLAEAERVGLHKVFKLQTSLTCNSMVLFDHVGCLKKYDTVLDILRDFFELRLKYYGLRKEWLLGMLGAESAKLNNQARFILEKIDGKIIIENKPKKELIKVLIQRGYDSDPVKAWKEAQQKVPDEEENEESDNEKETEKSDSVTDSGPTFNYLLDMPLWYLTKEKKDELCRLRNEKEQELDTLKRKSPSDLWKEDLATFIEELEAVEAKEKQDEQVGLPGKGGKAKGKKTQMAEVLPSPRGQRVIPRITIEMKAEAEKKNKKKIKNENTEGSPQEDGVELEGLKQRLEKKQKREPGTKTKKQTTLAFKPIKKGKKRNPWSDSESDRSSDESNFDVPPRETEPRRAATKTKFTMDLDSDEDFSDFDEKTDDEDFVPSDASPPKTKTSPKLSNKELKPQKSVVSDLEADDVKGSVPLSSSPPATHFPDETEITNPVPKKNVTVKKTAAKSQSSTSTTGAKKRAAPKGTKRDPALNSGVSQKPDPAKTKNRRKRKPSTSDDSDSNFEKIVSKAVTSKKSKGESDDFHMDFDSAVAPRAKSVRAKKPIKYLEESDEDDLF

`O=c1nc(SCc2ccccc2)nc(SCc2cccc(Cl)c2)[nH]1` showed an IC50 in series [1] of 57.6 µM.
Consider `O=c1nc(SCc2cc(F)cc(C(F)(F)F)c2)nc(SCc2ccc(Cl)cc2)[nH]1`, for which the outcome in the series with HepG2 [2] and in the series on MCF7 was inactive.
As to `CC(C(=O)O)c1ccc(CSc2nc(SCc3ccc(Cl)cc3)[nH]c(=O)n2)cc1` (centres undefined), the outcome in the series with HepG2 [2] and in the series with MCF7 was inactive.
As to `O=c1nc(SCc2c(F)cccc2F)nc(SCc2ccccc2F)[nH]1`, the result in the series on HepG2 [2] and in the series on MCF7 was inactive.
Take `O=c1nc(SCc2cccc(O)c2)nc(SCc2cccc(Cl)c2)[nH]1`: the outcome in the series on HepG2 [2] and with MCF7 was inactive.
As to `O=c1nc(SCc2ccc(CO)cc2)nc(SCc2ccc(Cl)cc2)[nH]1`, the result in the series with HepG2 [2] and with MCF7 was inactive.
For the molecule `CC(C(=O)O)c1ccc(CSc2nc(SCc3cccc(Cl)c3)[nH]c(=O)n2)cc1` (centres undefined), the outcome with HepG2 [2] and with MCF7 was inactive.
Take `O=C(O)c1cccc(CSc2nc(SCc3ccccc3F)[nH]c(=O)n2)c1`: the result with HepG2 [2] and with MCF7 was inactive.
Consider `O=c1nc(SCc2ccc(CO)cc2)nc(SCc2cccc(Cl)c2)[nH]1`, for which the outcome in the series on HepG2 [2] and in the series with MCF7 was inactive.
In the case of `O=C(O)c1cccc(CSc2nc(SCc3ccc(Cl)cc3)[nH]c(=O)n2)c1`, the result with HepG2 [2] and with MCF7 was inactive.
Regarding `O=c1nc(SCc2ccc(CO)cc2)nc(SCc2ccccc2F)[nH]1`, the result in the series on HepG2 [2] and in the series on MCF7 was inactive.
`O=c1nc(SCc2cccc(O)c2)nc(SCc2ccccc2F)[nH]1`: the outcome in the series on HepG2 [2] and with MCF7 was inactive.
Regarding `O=c1nc(SCc2cc(F)c(F)cc2F)nc(SCc2ccc(Cl)cc2)[nH]1`, the result with HepG2 [2] and with MCF7 was inactive.
As to `NC(=O)c1cccc(CSc2nc(SCc3ccc(Cl)cc3)[nH]c(=O)n2)c1`, the result in the series with HepG2 [2] and with MCF7 was inactive.
`O=c1nc(SCc2c(F)cccc2F)nc(SCc2ccc(Cl)cc2)[nH]1`: the result in the series with HepG2 [2] and in the series on MCF7 was inactive.
Consider `O=c1nc(SCc2ccc3nonc3c2)nc(SCc2cccc(Cl)c2)[nH]1`, for which the result in the series with HepG2 [2] and in the series on MCF7 was inactive.
As to `O=c1nc(SCc2ccc(C(F)(F)F)cc2)nc(SCc2ccccc2F)[nH]1`, the Activity in series [3] turned out to be 0%; in series [4], 98.2%; in series [5], 0%; in series [6], 0%.
Take `O=C(O)c1cccc(CSc2nc(SCc3cccc(Cl)c3)[nH]c(=O)n2)c1`: the outcome with HepG2 [2] and in the series on MCF7 was inactive.
Consider `O=c1nc(SCc2c(F)cccc2F)nc(SCc2cccc(Cl)c2)[nH]1`, for which the outcome in the series with HepG2 [2] and in the series with MCF7 was inactive.
As for `NC(=O)c1cccc(CSc2nc(SCc3cccc(Cl)c3)[nH]c(=O)n2)c1`, the outcome with HepG2 [2] and with MCF7 was inactive.
As for `COc1cc([C@@H]2c3cc4c(cc3[C@@H](O[C@@H]3O[C@@H]5CO[C@@H](C)O[C@H]5[C@H](O)[C@H]3O)[C@H]3COC(=O)[C@H]23)OCO4)cc(OC)c1O` [ETOPOSIDE], the Activity in series [7] was found to be 35.56%; in [3], 14.7%; in series [8], 34.79%; in [9] it was 4.09%; in series [10], 39.98%; in series [4] it was 100%. Moreover, the Activity in [11] was 25.79%; in series [12], 13.72%; in series [5], 23.9%; in series [14], 2.27%; in series [6], 93.4%; in series [15] it was “Dose-dependent effect”. For the same molecule, the EC50 in the series with HepG2 [13] was 60.5 to 93.4 µM.
In the case of `O=c1nc(SCc2cc(F)cc(C(F)(F)F)c2)nc(SCc2ccccc2F)[nH]1`, the Activity in [3] worked out at 0%; in [4], 99.4%; in series [5], 0%; in series [6] it was 12.5%. Also, the result with HepG2 [2] and with MCF7 was inactive.
On to `CC(C(=O)O)c1ccc(CSc2nc(SCc3ccccc3F)[nH]c(=O)n2)cc1` (centres undefined), for which the result with HepG2 [2] and in the series on MCF7 was inactive.
Consider `CC(C)c1ccc(CSc2nc(SCc3ccc(Cl)cc3)[nH]c(=O)n2)cc1`, for which the outcome in the series on HepG2 [2] and with MCF7 was inactive.
`NC(=O)c1cccc(CSc2nc(SCc3ccccc3F)[nH]c(=O)n2)c1`: the outcome with HepG2 [2] and in the series with MCF7 was inactive.
On to `O=c1nc(SCc2ccc3nonc3c2)nc(SCc2ccccc2F)[nH]1`, for which the outcome in the series with HepG2 [2] and in the series on MCF7 was inactive.
Regarding `O=c1nc(SCc2cccc(O)c2)nc(SCc2ccc(Cl)cc2)[nH]1`, the outcome with HepG2 [2] and in the series on MCF7 was inactive.
Regarding `O=c1nc(SCc2cc(F)cc(C(F)(F)F)c2)nc(SCc2cccc(Cl)c2)[nH]1`, the Activity was found to be 0% in series [3], 91.8% in [4], 0% in series [5] and 0% in series [6].
